From ChEMBL document CHEMBL1152930, “Discovery of tetrahydrotetramethylnaphthalene analogs as adult T-cell leukemia cell-selective proliferation inhibitors in a small chemical library constructed based on multi-template hypothesis” (Bioorg Med Chem, 2009)

Tests used:
[1] = tested on: MOLT-4; experiment: Selectivity index, ratio of IC50 for HTLV1-deficient human MOLT4 cells to IC50 for HTLV1-carrying S1T cells isolated from peripheral blood mononuclear cells of adult T leukemic patient; type: functional
Summary of the method: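 SI taken as IC₅₀ in MOLT-4 over IC₅₀ in S1T cells. Both IC₅₀ values come from 4-day MTT viable-cell counts over a range of concentrations.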

[2] = tested on: MOLT-4; experiment: Antiproliferative activity against HTLV1-deficient human MOLT4 cells after 4 days by MTT assay; type: functional, cell-based; details: MOLT-4, 96 h
Summary of the method: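 Cells were cultured without or with a range of test-compound concentrations for 4 days. Viable cell number was then measured by MTT, and IC50 values were calculated from it. The same protocol was run in parallel on S1T cells, an ATL patient-derived line.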

[3] = Antiproliferative activity against HTLV1-carrying human S1T cells isolated from peripheral blood mononuclear cells of adult T leukemic patient after 4 days by MTT assay; type: functional; details: 96 h
Summary of the method: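 Cells grown 4 days without or with a range of compound concentrations; viable cell number read by MTT; IC₅₀ calculated from the resulting data.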

[4] = tested on: HL-60; experiment: Antiproliferative activity against human HL60 cells; type: functional, cell-based
[5] = tested on: MOLT-4; experiment: Antiproliferative activity against human MOLT4 cells; type: functional, cell-based
[6] = tested on: U-937; experiment: Antiproliferative activity against human U937 cells; type: functional, cell-based
[7] = tested on: Jurkat; experiment: Antiproliferative activity against human Jurkat cells; type: functional, cell-based
[8] = tested on: MOLT-4; experiment: Cell cycle arrest in HTLV1-deficient human MOLT4 cells assessed as accumulation at G0/G1 phase at 20 uM after 24 hrs using propidium iodide/RNA staining buffer by FACS analysis; type: functional
Summary of the method: (§1)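 Cells seeded at 1 × 10⁶/ml with or without 20 µM compound for 24 h. Then PBS wash, fixing in 1% paraformaldehyde, permeabilising in 70% ethanol and 15 min propidium iodide/RNA staining. Phase populations given as % of cells.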

[9] = Induction of apoptosis in HTLV1-carrying human S1T cells isolated from peripheral blood mononuclear cells of adult T leukemic patient at 20 uM after 48 hrs using fluorescein isothiocyanate-conjugated annexin V staining by FACS analysis relative to control; type: functional
Summary of the method: (§2)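 Cells seeded at 1 × 10⁶/ml and held with or without 20 µM compound for 24 or 48 h. Apoptotic cells given as %; relative values are the ratio of treated to untreated apoptosis %.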

[10] = tested on: MOLT-4; experiment: Induction of apoptosis in HTLV1-deficient human MOLT4 cells at 20 uM after 48 hrs using fluorescein isothiocyanate-conjugated annexin V staining by FACS analysis; type: functional; summary of the method: as §2
[11] = Induction of apoptosis in HTLV1-carrying human S1T cells isolated from peripheral blood mononuclear cells of adult T leukemic patient at 20 uM after 24 hrs using fluorescein isothiocyanate-conjugated annexin V staining by FACS analysis; type: functional; summary of the method: as §2
[12] = Cell cycle arrest in HTLV1-carrying human S1T cells isolated from peripheral blood mononuclear cells of adult T leukemic patient assessed as accumulation at G0/G1 phase at 20 uM after 24 hrs using propidium iodide/RNA staining buffer by FACS analysis; type: functional; summary of the method: as §1
[13] = Induction of apoptosis in HTLV1-carrying human S1T cells isolated from peripheral blood mononuclear cells of adult T leukemic patient at 20 uM after 24 hrs using fluorescein isothiocyanate-conjugated annexin V staining by FACS analysis relative to control; type: functional; summary of the method: as §2
[14] = tested on: MOLT-4; experiment: Induction of apoptosis in HTLV1-deficient human MOLT4 cells at 20 uM after 24 hrs using fluorescein isothiocyanate-conjugated annexin V staining by FACS analysis; type: functional; summary of the method: as §2
[15] = tested on: MOLT-4; experiment: Cell cycle arrest in HTLV1-deficient human MOLT4 cells assessed as accumulation at G2/M phase at 20 uM after 24 hrs using propidium iodide/RNA staining buffer by FACS analysis; type: functional; summary of the method: as §1
[16] = tested on: MOLT-4; experiment: Cell cycle arrest in HTLV1-deficient human MOLT4 cells assessed as accumulation at S phase at 20 uM after 24 hrs using propidium iodide/RNA staining buffer by FACS analysis; type: functional; summary of the method: as §1
[17] = Induction of apoptosis in HTLV1-carrying human S1T cells isolated from peripheral blood mononuclear cells of adult T leukemic patient at 20 uM after 48 hrs using fluorescein isothiocyanate-conjugated annexin V staining by FACS analysis; type: functional; summary of the method: as §2
[18] = Cell cycle arrest in HTLV1-carrying human S1T cells isolated from peripheral blood mononuclear cells of adult T leukemic patient assessed as accumulation at S phase at 20 uM after 24 hrs using propidium iodide/RNA staining buffer by FACS analysis; type: functional; summary of the method: as §1
[19] = Cell cycle arrest in HTLV1-carrying human S1T cells isolated from peripheral blood mononuclear cells of adult T leukemic patient assessed as accumulation at G2/M phase at 20 uM after 24 hrs using propidium iodide/RNA staining buffer by FACS analysis; type: functional; summary of the method: as §1

| SMILES | Ratio IC50 [1] | IC50 [2] | IC50 [3] | further results |
| --- | --- | --- | --- | --- |
| CC1(C)CCC(C)(C)c2cc(C(=O)c3ccccc3)c(O)cc21 | 1.9 | 28.3 µM | 15.2 µM | – |
| CC1(C)CCC(C)(C)c2ccccc21 | – | > 100 µM | > 100 µM | – |
| CCC(=O)c1cc2c(cc1O)C(C)(C)CCC2(C)C | 6.9 | 32.3 µM | 4.7 µM | – |
| CC1(C)CCC(C)(C)c2cc(C(N)=O)ccc21 | 1.1 | 39.4 µM | 37 µM | – |
| CC1(C)CCC(C)(C)c2cc(C(=O)c3ccccc3)ccc21 | 1.7 | 11.8 µM | 7 µM | – |
| CC1(C)CCC(C)(C)c2cc(NC(=O)c3ccc(C(=O)O)cc3)ccc21 [TAMIBAROTENE] | – | – | – | IC50 [4]: 6 µM; IC50 [5]: 19.5 µM; IC50 [6]: 20.2 µM; IC50 [7]: 17.3 µM |
| CC(O)c1ccc2c(c1)C(C)(C)CCC2(C)C (racemic) | 0.87 | 34.4 µM | 39.3 µM | – |
| CC1(C)CCC(C)(C)c2cc(C=O)ccc21 | 0.75 | 24.8 µM | 33 µM | – |
| CON(C)C(=O)c1ccc2c(c1)C(C)(C)CCC2(C)C | 0.8 | 9.9 µM | 12.6 µM | – |
| CC(=O)c1ccc(C)c(C)c1 | – | > 100 µM | > 100 µM | – |
| CC(=O)c1cc2c(cc1O)C(C)(C)CCC2(C)C | 12.4 | 82.9 µM | 6.7 µM | Activity [8]: 42.14%; Activity [9]: 2.1%; Activity [10]: 4%; Activity [11]: 10.1%; Activity [12]: 37%; Activity [13]: 1.3%; Activity [14]: 7%; Activity [15]: 11.1%; Activity [16]: 46.76%; Activity [17]: 10.1%; Activity [18]: 40%; Activity [19]: 23% |
| CC(=O)c1ccc2c(c1)C(C)(C)CCC2(C)C | 9.6 | 66 µM | 6.9 µM | – |
| CC(C)C(=O)c1ccc2c(c1)C(C)(C)CCC2(C)C | 9.1 | 34.6 µM | 3.8 µM | – |
| COc1cc2c(cc1C(C)=O)C(C)(C)CCC2(C)C | 1.7 | 11.9 µM | 7 µM | – |
| CC(=O)c1cc(C)cc(C)c1 | – | > 100 µM | > 100 µM | – |
| CC(=O)c1ccc(C)cc1C | – | > 100 µM | > 100 µM | – |
| CC(C)C(=O)c1cc2c(cc1O)C(C)(C)CCC2(C)C | 5.3 | 31.9 µM | 6 µM | – |
| CC1(C)CCC(C)(C)c2cc(C(=O)O)c(O)cc21 | 1.5 | 44.4 µM | 29.7 µM | – |
| CC(C)(C)C(=O)c1cc2c(cc1O)C(C)(C)CCC2(C)C | 1 | 43.2 µM | 41.5 µM | – |
| CC(=S)c1cc2c(cc1O)C(C)(C)CCC2(C)C | 5.3 | 36.4 µM | 6.9 µM | – |
| CCC(=O)c1ccc2c(c1)C(C)(C)CCC2(C)C | 4.6 | 21.5 µM | 4.7 µM | – |
| CC1(C)CCC(C)(C)c2cc(C(=O)O)ccc21 | – | 61.1 µM | > 100 µM | – |
